Measurements taken from ChEMBL document CHEMBL3856196, “3-(Benzodioxan-2-ylmethoxy)-2,6-difluorobenzamides bearing hydrophobic substituents at the 7-position of the benzodioxane nucleus potently inhibit methicillin-resistant Sa and Mtb cell division” (Eur J Med Chem, 2016).
In brackets after ≈: the same amount, converted by molar mass. Activity calls are given as the source filed them. No cut-off for these calls is given here.

What was measured:
Staphylococcus aureus [1] = assay: Antibacterial activity against […] Staphylococcus aureus ATCC 29213 after 16 hrs by spectrophotometric analysis; type: functional; conditions: ATCC 29213, 16 h
Staphylococcus aureus [2] = assay: Antibacterial activity against methicillin-resistant Staphylococcus aureus clinical isolates after 24 hrs by CLSI […] broth microdilution method; type: functional; conditions: for MBC: read-out: MBC99.9
Summary of the method: (§1)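 CLSI broth microdilution on clinical isolates. Log-phase bacteria in saline at 1–2 × 10⁵ CFU/mL were mixed with compounds diluted in LB, final 0.097–100 μg/mL, for 24 h at 37 °C. MIC is the lowest concentration with total growth inhibition. For MBC, clear wells were plated on sheep-blood agar for 18 h; >99.9% kill versus untreated control. Triplicate.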

Staphylococcus aureus [3] = assay: Antibacterial activity against methicillin-susceptible Staphylococcus aureus clinical isolates after 24 hrs by CLSI […] broth microdilution method; type: functional; conditions: for MBC: read-out: MBC99.9; summary of the method: as §1
[4] = Therapeutic index, ratio of TD90 for human MRC5 cells to MBC for […] Staphylococcus aureus ATCC 29213; type: cell-based; conditions: read-out: TI
Summary of the method: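 Ratio of TD₉₀ (MTT assay on MRC-5, 24 h exposure) to MBC against MRSA ATCC 29213 (LB tube assay, wash-out and overnight regrowth by OD600).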

Enterococcus faecalis [5] = assay: Antibacterial activity against vancomycin-susceptible Enterococcus faecalis clinical isolates after 24 hrs by CLSI […] broth microdilution method; type: functional; conditions: for MBC: read-out: MBC99.9; summary of the method: as §1
Enterococcus faecalis [6] = assay: Antibacterial activity against vancomycin-resistant Enterococcus faecalis clinical isolates after 24 hrs by CLSI […] broth microdilution method; type: functional; conditions: for MBC: read-out: MBC99.9; summary of the method: as §1
[7] = Cytotoxicity against human MRC5 cells assessed as reduction in cell viability after 24 hrs by MTT assay; type: toxicity, cell-based; conditions: mrc5, 24 h
Summary of the method: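 MRC-5 lung fibroblasts (DMEM, 10% heat-inactivated calf serum, 37 °C, 5% CO₂) at 10⁴ cells/well were exposed 24 h to twofold serial dilutions in DMEM. Then 1 mg/ml MTT in serum-free DMEM for 3 h, DMSO solubilisation, A570. Cytotoxicity % = 100 − (sample OD/untreated OD) × 100; TD₅₀/TD₉₀ are concentrations cutting viability 50/90%.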

[8] = target: T1, Cell division protein FtsZ (Staphylococcus aureus) (UniProt P0A031); assay: Inhibition of Staphylococcus aureus FtsZ assessed as bacterial swelling at 0.25 ug/ml after overnight incubation by phase-contrast light microscopic analysis
T1 sequence (whole entry): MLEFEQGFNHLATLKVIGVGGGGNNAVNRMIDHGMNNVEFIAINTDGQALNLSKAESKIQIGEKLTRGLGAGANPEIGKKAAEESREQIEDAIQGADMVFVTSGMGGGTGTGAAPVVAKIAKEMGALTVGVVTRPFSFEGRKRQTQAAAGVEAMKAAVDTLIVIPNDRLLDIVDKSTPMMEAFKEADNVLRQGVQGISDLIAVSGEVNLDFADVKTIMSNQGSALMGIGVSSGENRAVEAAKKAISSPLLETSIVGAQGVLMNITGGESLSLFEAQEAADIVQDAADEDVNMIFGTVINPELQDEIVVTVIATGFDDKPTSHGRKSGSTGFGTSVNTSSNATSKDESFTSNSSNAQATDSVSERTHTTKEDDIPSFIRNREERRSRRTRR
Summary of the method: (§2)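 S. aureus grown overnight with compound at levels starting from the previously determined MIC. Untreated cultures served as negative control. Examined by phase-contrast microscopy at 630×.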

[9] = tested on: Mycolicibacterium smegmatis; assay: Inhibition of FtsZ polymerization in GFP-tagged Mycobacterium smegmatis assessed as presence of elongated cells with enlarged bacterial pole at 0.5 ug/ml by fluorescence-based microscopic analysis
Summary of the method: (§3)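 GFP-expressing M. smegmatis or M. tuberculosis grown at subMIC concentrations on glass coverslips in 7H9/ADC/Tween 80. Cells were fixed with phosphate-buffered 4% paraformaldehyde and examined by fluorescence microscopy at 100× for cell morphology.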

[10] = target: T1, Cell division protein FtsZ (Staphylococcus aureus); assay: Inhibition of Staphylococcus aureus FtsZ assessed as alteration in septum formation at 0.25 ug/ml after 16 hrs by transmission electron microscopic analysis
Summary of the method: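 S. aureus at 10⁹ cells/ml grown 16 h at 37 °C with compound, untreated control included. Cells were pelleted at 3100 × g for 5 min, fixed in 2.5% glutaraldehyde in 0.1 M Na cacodylate pH 7.4 for 1 h at 4 °C, post-fixed in 1% OsO₄ for 1 h at 4 °C, and examined by TEM for septum and ultrastructure.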

[11] = target: T1, Cell division protein FtsZ (Staphylococcus aureus); assay: Inhibition of Staphylococcus aureus FtsZ assessed as increase in cell volume at 0.25 ug/ml after overnight incubation by phase-contrast light microscopic analysis; summary of the method: as §2
[12] = tested on: Mycobacterium tuberculosis; assay: Antitubercular activity against Mycobacterium tuberculosis H37Rv by Alamar blue assay; type: functional
Summary of the method: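 M. tuberculosis in 7H9 medium with ADC and 0.05% Tween 80; MIC by microplate Alamar Blue assay.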

[13] = target: T1, Cell division protein FtsZ (Staphylococcus aureus); assay: Inhibition of Staphylococcus aureus FtsZ assessed as cellular desegregation at 0.25 ug/ml after overnight incubation by phase-contrast light microscopic analysis; summary of the method: as §2
[14] = tested on: Mycobacterium tuberculosis; assay: Inhibition of FtsZ polymerization in GFP-tagged Mycobacterium tuberculosis assessed as presence of elongated cells with enlarged bacterial pole at 8 ug/ml by fluorescence-based microscopic analysis; summary of the method: as §3

| SMILES | MBC (Staphylococcus aureus [1]) [µg/mL] | MIC (Staphylococcus aureus [1]) [µg/mL] | selectivity ratio [4] | TD90 [7] [µg/mL] | further results |
| --- | --- | --- | --- | --- | --- |
| NC(=O)c1c(F)ccc(OCC2COc3ccc(C(F)(F)F)cc3O2)c1F (stereo unspecified) | 2.5 (≈ 6.42 µM) | 2.5 (≈ 6.42 µM) |  |  |  |
| CCCCNC(=O)c1ccc2c(c1)OC(COc1ccc(F)c(C(N)=O)c1F)CO2 (stereo unspecified) |  | > 100 |  |  |  |
| NC(=O)c1c(F)ccc(OCC2COc3ccc([N+](=O)[O-])cc3O2)c1F (stereo unspecified) | 2.5 (≈ 6.83 µM) | 1.25 (≈ 3.41 µM) |  |  |  |
| NC(=O)c1c(F)ccc(OCC2COc3ccc(I)cc3O2)c1F (stereo unspecified) | 0.625 (≈ 1.4 µM) | 0.313 (≈ 0.7 µM) | > 1280 | > 800 | MIC90 (Staphylococcus aureus [2]): 0.39 µg/mL (≈ 0.872 µM); MBC (Staphylococcus aureus [2]): 1.56 µg/mL (≈ 3.49 µM); MIC90 (Staphylococcus aureus [3]): 0.78 µg/mL (≈ 1.74 µM); MBC (Staphylococcus aureus [3]): 3.12 µg/mL (≈ 6.98 µM); MIC90 (Enterococcus faecalis [5]): 6.25 µg/mL (≈ 14 µM); MBC (Enterococcus faecalis [5]): 12.5 µg/mL (≈ 28 µM); MIC90 (Enterococcus faecalis [6]): 6.25 µg/mL (≈ 14 µM); MBC (Enterococcus faecalis [6]): 25 µg/mL (≈ 55.9 µM) |
| NC(=O)c1c(F)ccc(OCC2CCc3ccccc3O2)c1F (stereo unspecified) | 5 (≈ 15.7 µM) | 5 (≈ 15.7 µM) |  |  |  |
| C=Cc1ccc2c(c1)OC(COc1ccc(F)c(C(N)=O)c1F)CO2 (stereo unspecified) | 1.25 (≈ 3.6 µM) | 0.625 (≈ 1.8 µM) | > 640 | > 800 |  |
| CCCCCCCCCOc1ccc(F)c(C(N)=O)c1F | 1 (≈ 3.34 µM) | 1 (≈ 3.34 µM) | > 200 | > 200 | inhibition [8]: Active; inhibition [9]: Active; inhibition [10]: Active; MIC90 (Staphylococcus aureus [2]): 0.39 µg/mL (≈ 1.3 µM); MBC (Staphylococcus aureus [2]): 0.78 µg/mL (≈ 2.61 µM); MIC90 (Staphylococcus aureus [3]): 0.19 µg/mL (≈ 0.635 µM); MBC (Staphylococcus aureus [3]): 0.19 µg/mL (≈ 0.635 µM); inhibition [11]: Active; MIC [12]: 16 µg/mL (≈ 53.4 µM); MIC90 (Enterococcus faecalis [5]): 6.25 µg/mL (≈ 20.9 µM); MBC (Enterococcus faecalis [5]): 12.5 µg/mL (≈ 41.8 µM); inhibition [13]: Active; MIC90 (Enterococcus faecalis [6]): 12.5 µg/mL (≈ 41.8 µM); MBC (Enterococcus faecalis [6]): 25 µg/mL (≈ 83.5 µM); inhibition [14]: Active |
| N#Cc1ccc2c(c1)OC(COc1ccc(F)c(C(N)=O)c1F)CO2 (stereo unspecified) | 2.5 (≈ 7.22 µM) | 1.25 (≈ 3.61 µM) |  |  |  |
| NC(=O)c1c(F)ccc(OC(CO)COc2ccccc2)c1F (stereo unspecified) |  | > 100 |  |  |  |
| NC(=O)c1c(F)ccc(OCC2COc3ccc(F)cc3O2)c1F (stereo unspecified) | 2.5 (≈ 7.37 µM) | 2.5 (≈ 7.37 µM) |  |  |  |
| NC(=O)c1c(F)ccc(OCC2COc3ccc(Br)cc3O2)c1F (stereo unspecified) | 0.625 (≈ 1.56 µM) | 0.625 (≈ 1.56 µM) | > 1280 | > 800 |  |
